VIM-2 inh = VIM-2 metallo-beta-lactamase inhibitors, primary screen, biochemical, epi-absorbance readout, Pseudomonas aeruginosa enzyme; 290,000 compounds, 0.89% hits; purified VIM-2, nitrocefin hydrolysis, epi-absorbance fluorescence; inhibition, % at 5.6 µM;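 active = inhibition above the mean of all tested compounds plus 3 SD, cutoff set per screening run, cut at about 7.5% in these data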;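 also: red hydrolysis product quenches plate fluorescence so inhibitors raise well fluorescence; 0% = enzyme with DMSO and 100% = DMSO without enzyme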
PvdQ acylase = P. aeruginosa PvdQ acylase inhibitors, primary screen, biochemical, fluorescence, plate reader and imaging, single point; PvdQ acylase [Pseudomonas aeruginosa LESB58]; purified PvdQ acylase; inhibition, % at 10 µM; 340,000 compounds, 0.063% hits; in the data active = inhibition above about 30%, passing the limit was not always enough;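 also: 0% = vehicle neutral wells and 100% = reference inhibitor wells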
PglD DTNB = C. jejuni PglD acetyltransferase inhibitors, primary screen, biochemical, DTNB colorimetric, single point | inhibition, % at 12.5 µM | purified PglD enzyme, DTNB colorimetric CoA detection | 360,000 compounds, 0.098% hits; in the data active = inhibition above about 16%, passing the limit was not always enough
ERp5 inh = inhibitors of ERp5-driven insulin aggregation, primary screen, biochemical, turbidity, absorbance 650 nm, single point. inhibition, % at 9.99 µM. Protein disulfide-isomerase A6 (Homo sapiens), Q15084. 90 min. 350,000 compounds, 0.05% hits;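 active = mean replicate inhibition above about 25%, with every replicate also reaching it, limit read from the data, passing the limit was not always enough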
Target sequence (Q15084 whole entry, looked up): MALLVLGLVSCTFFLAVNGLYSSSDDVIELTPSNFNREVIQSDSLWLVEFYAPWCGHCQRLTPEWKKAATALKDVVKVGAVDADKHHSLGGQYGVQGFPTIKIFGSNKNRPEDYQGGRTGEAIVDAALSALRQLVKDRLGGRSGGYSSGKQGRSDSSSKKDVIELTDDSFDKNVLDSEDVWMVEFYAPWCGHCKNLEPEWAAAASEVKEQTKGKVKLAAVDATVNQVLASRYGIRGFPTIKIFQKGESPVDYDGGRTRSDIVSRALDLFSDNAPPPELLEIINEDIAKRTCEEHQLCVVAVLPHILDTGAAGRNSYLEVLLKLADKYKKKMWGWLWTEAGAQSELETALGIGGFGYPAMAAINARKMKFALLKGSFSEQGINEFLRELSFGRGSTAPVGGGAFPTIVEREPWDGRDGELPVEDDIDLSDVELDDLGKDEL
PDI turbidity = inhibitors of human PDI, primary screen, biochemical, turbidity, single point, plate reader | PDI insulin aggregation turbidity, A650, 90 min | inhibition, % at 10 µM | 350,000 compounds, 0.052% hits;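 active = mean inhibition across replicates of 30% or more, whatever share of single replicates reach that level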
IMP-1 inh = IMP-1 metallo-beta-lactamase inhibitors, primary screen, biochemical, epi-absorbance readout, Pseudomonas aeruginosa enzyme | AID 1556, 2009 | inhibition, % at 5.6 µM | purified IMP-1, nitrocefin hydrolysis, epi-absorbance fluorescence | 290,000 compounds, 0.45% hits;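 active = inhibition above the mean plus 3 SD of all compounds in the same screening run, cut at about 4.5% in these data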;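 also: 0% = IMP-1 with DMSO and 100% = DMSO wells lacking enzyme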
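Test system: recombinant IMP-1 enzyme, purified / Medium: HEPES buffer pH 7.1 with ZnSO4 and Brij 35 / Doses: single dose, 5.6 µM / Times: 25 °C, 15 min preincubation, 25 min reaction / Detection: Epi-absorbance via hydrolysed-nitrocefin quenching of white-plate fluorescence, 480/530 nm, EDTA stop / Evaluation: percent inhibition from optical density relative to buffer-blank wells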
Numbers without * were called inactive. A selection: hits, their analogues and other compounds. The true share with any hit is near 1%.

For CCc1nn(CC(=O)NCCN2CCN(C)CC2)c(=O)c2cc3c(OC)cccc3n12 the results were VIM-2 inh 11.6*, PvdQ acylase -15.8, PglD DTNB 3.8, ERp5 inh -1.6, PDI turbidity -1.8 and IMP-1 inh -2.0.
`COc1ccc(NC(=O)c2oc3ccccc3c2NC(=O)C2CC2)cc1OC` gave VIM-2 inh 9.0*, PvdQ acylase -7.5, PglD DTNB 2.4, ERp5 inh 7.1, PDI turbidity 1.6 and IMP-1 inh 0.0.
`COc1cc(OC)cc(-c2n[nH]c(=S)n2-c2ccc3c(c2)OCO3)c1` gave VIM-2 inh 8.7*, PvdQ acylase -11.3, ERp5 inh -1.3, PDI turbidity 2.1 and IMP-1 inh -0.3.
Screening CCCc1cc(=O)oc2cc(C)c(CN3CCCC3)c(O)c12 returned VIM-2 inh 3.5, PvdQ acylase -13.4, PglD DTNB 1.8, PDI turbidity -5.3 and IMP-1 inh 7.7*.
Cc1ccccc1NC(=O)c1c(C)[nH]c(=S)c(C#N)c1-c1ccco1 was read as VIM-2 inh -1.3, PvdQ acylase -7.0, PglD DTNB -3.3, ERp5 inh -0.8, PDI turbidity -7.3 and IMP-1 inh 16.8*.
CN(C)CC(=O)N[C@H]1CC[C@@H](CCn2cc(C3CC3)nn2)O[C@H]1CO was read as PglD DTNB 3.4 and ERp5 inh 3.9.
`c1cc(Nc2cccc3nccnc23)c2nccnc2c1` gave VIM-2 inh 8.6*, PvdQ acylase -13.5, PglD DTNB 0.3, ERp5 inh 2.6, PDI turbidity -5.9 and IMP-1 inh -2.0.
Screening CCN1[C@@H]2Cn3c(ccc(-c4cccnc4)c3=O)[C@H]1[C@@H](C(=O)NC1CCCC1)[C@@H]2CO returned ERp5 inh 7.9.
`COc1cc(CNCc2ccncc2)cc(OC)c1OC` gave VIM-2 inh 1.4, PvdQ acylase -14.1, PglD DTNB 1.4, ERp5 inh 4.2, PDI turbidity 2.8 and IMP-1 inh 6.1*.
For O=C1/C(=C/c2cccs2)SC(=S)N1NS(=O)(=O)c1ccccc1 the results were VIM-2 inh 0.3, PvdQ acylase -7.1, PglD DTNB -21.5, ERp5 inh -2.3, PDI turbidity 6.9 and IMP-1 inh 9.0*.
Screening O=C(C[C@H]1C[C@H]2c3cc(NC(=O)NC4CCCC4)ccc3O[C@H]2[C@@H](CO)O1)NCc1cc(F)ccc1F returned PglD DTNB -0.7.
For Cc1cccn2c(=O)c3cc(C(=O)NCc4ccco4)c(=N)n(C4CCCC4)c3nc12 the results were VIM-2 inh 8.2*, PvdQ acylase -18.0, PglD DTNB -2.9, ERp5 inh -2.5, PDI turbidity -4.2 and IMP-1 inh -3.7.
Screening COc1ccc(-c2cc(C(F)(F)F)n3nc(C(=O)N4CCCC4)cc3n2)cc1 returned VIM-2 inh -0.9, PvdQ acylase 0.0, PglD DTNB -0.7, PDI turbidity -6.3 and IMP-1 inh -1.9.
For O=C(CCCSc1nnc(-c2cccs2)n1CC1CCCO1)c1ccccc1 (stereo unspecified) the results were VIM-2 inh 9.7*, PvdQ acylase -10.0, PglD DTNB -1.3, PDI turbidity -7.4 and IMP-1 inh -7.7.
Screening COC(=O)C(CC#Cc1ccc2c(c1)[C@]1(C(=O)N2)[C@H](c2ccccc2OCCO)N2[C@H](c3ccccc3)[C@H](c3ccccc3)OC(=O)[C@H]2[C@@H]1C(=O)N1CCCCCCC1)C(=O)OC returned PglD DTNB -1.3 and ERp5 inh 5.3.
Screening COc1cc(/C=C2/SC(=S)N(CC(=O)O)C2=O)ccc1OCC(=O)Nc1ccc(C)c(C)c1 returned VIM-2 inh -0.8, PvdQ acylase -10.2, PglD DTNB -4.6, ERp5 inh -3.3, PDI turbidity -20.4 and IMP-1 inh 7.5*.
`CN1C(=O)C(O)(CC(=O)c2cccnc2)c2ccccc21` (stereo unspecified) gave VIM-2 inh -2.1, PvdQ acylase -13.3, PglD DTNB 7.0, PDI turbidity 1.1 and IMP-1 inh 8.6*.
